Screening data (PubChem BioAssay)
HDAC3 inhib: HDAC3 deacetylase inhibitors, primary screen, biochemical, fluorescence, cell-free homogeneous; AID 2718, 2010; actives 0.15% (n = 320,000); recombinant HDAC3, fluorogenic peptide/trypsin coupled; inhibition, % at 8.3 µM; Histone deacetylase 3 (Homo sapiens), O15379; in the data active = inhibition above about 26%, passing the limit was not always enough; inconclusive = no clear call, values can overlap the other calls
Rtt109 HAT inh: inhibitors of C. albicans Rtt109/Vps75 HAT, primary screen, biochemical, ThioGlo CoA-SH fluorescence, plate reader. Histone acetyltransferase RTT109 (Candida albicans (strain SC5314 / ATCC MYA-2876)), …. purified Rtt109/Vps75, 4 h. inhibition, % at 34.9 µM. actives 0.16% (n = 330,000);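 active = inhibition of at least 50% in every replicate; inconclusive = best replicate reaches 50% inhibition but some replicates fall short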
UCH37 DUB inh: inhibitors of human UCH37 deubiquitinase, primary screen, biochemical, Ub-AMC cleavage, fluorescence | inhibition, % (concentration not given with the values) | Ubiquitin carboxyl-terminal hydrolase isozyme L5 (Homo sapiens), Q9Y5K5 | actives 0.33% (n = 330,000) | purified proteasome/UCH37;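 active = mean inhibition over replicate wells above about 20%, limit read from the data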;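 also: 0% = compound-free wells with enzyme and 100% = wells lacking proteasome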
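system = Proteasome-associated human UCH37 deubiquitinase | amount = 0.15 nM proteasome as dispensed | medium = pH 7.4 Tris-HCl (50 mM) with ovalbumin, ATP-MgCl2, DTT | incubation = 30 min preincubation with enzyme, 25 min cleavage at room temperature | detection = AMC fluorescence 355/460 nm | read-out basis = percent inhibition | controls = no-proteasome and no-compound wells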
ALR H2O2 inh: inhibitors of human ALR sulfhydryl oxidase, primary screen, biochemical, H2O2 detection, HRP-luminol luminescence, single point | actives 3.8% (n = 290,000) | inhibition, % (concentration not given with the values) | purified ALR, DTT oxidation;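 active = mean replicate inhibition above about 79%, with every replicate also reaching it, limit read from the data; inconclusive = only one of the two criteria met; inactive = mean below limit and not every replicate reaching it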
PfM18AAP inh-1: PfM18AAP inhibitors, malaria aminopeptidase, primary screen, biochemical, QFRET, recombinant enzyme. M18 aspartyl aminopeptidase (Plasmodium falciparum 3D7). AID 1822, 2009. H-Glu-NHMec fluorogenic cleavage. inhibition, % at 7.35 µM. actives 1.2% (n = 290,000);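 active = inhibition above the campaign mean inhibition over all tested compounds plus 3 SD, cut at about 28% in these data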;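 also: 0% = plate median of test compound wells and 100% = 2 mM ZnCl2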
FAS-TE inh: FAS thioesterase domain inhibitors, primary screen, biochemical, fluorescence intensity, uHTS. recombinant FAS-TE, OMFH fluorogenic substrate, fluorescence endpoint. Fatty acid synthase (Homo sapiens), P49327. actives 0.67% (n = 360,000). inhibition, % at 15 µM;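 active = compounds whose normalised, plate-corrected inhibition of enzyme fluorescence in the single-dose primary screen is 50% or more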;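 also: 0% = DMSO with enzyme and 100% = substrate without enzyme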
PfM18AAP inh-2: PfM18AAP inhibitors, malaria aminopeptidase, confirmation, biochemical, QFRET, recombinant enzyme, triplicate; shares compounds with PfM18AAP inh-1; H-Glu-NHMec fluorogenic cleavage; AID 2170, 2009; inhibition, % at 7.35 µM; actives 28% (n = 2,400);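 active = mean inhibition over replicate wells above the hit cutoff set for the earlier primary screen, cut at about 29% in these data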;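 also: 0% = median of test compound wells and 100% = 2 mM ZnCl2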
CTSL1 counter: cathepsin L1 inhibitors, retest, confirmation, counter-screen for PFM18AAP inhibitor project, biochemical, QFRET, triplicate | shares compounds with PfM18AAP inh-1 | purified cathepsin L1, Z-Leu-Arg-MCA fluorescence | inhibition, % at 5.96 µM | 2,400 tested, under 10 active | AID 2178, 2009;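 active = average inhibition across replicates above the hit cutoff set in the earlier primary screen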;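 also: 0% = median of test compound wells and 100% = Z-Phe-Ala-diazomethylketone 1 µM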
The depositor's hits bear a star; u = inconclusive; x = no result given. Only some compounds are listed: those with a hit (about 4.6% of all), similar ones and a draw of the others.

SMILES	HDAC3 inhib	Rtt109 HAT inh	UCH37 DUB inh	ALR H2O2 inh	PfM18AAP inh-1	FAS-TE inh	PfM18AAP inh-2	CTSL1 counter
O=S(=O)(NN=Cc1ccc2c(c1)OCO2)c1ccc(Br)cc1	x	x	6	x	x	x	x	x
CC(=NNS(=O)(=O)c1ccccc1)c1ccc(NC(=O)C2CC2)cc1	x	x	5	x	x	x	x	x
O=C(N/N=C/c1ccc(O)c(O)c1)c1cccc(S(=O)(=O)N2CCCCC2)c1	7	2	x	99*	56*	0	51*	0
NNC(=O)c1cc(O)c(O)c(O)c1	-7	-3	3	99*	65*	-4	44*	-4
CCc1nnc(NC(=O)CSc2nnc(-c3ccccc3O)o2)s1	-3	9	x	5	34*	-5	-17	-3
CCOC(=O)c1[nH]c2ccccc2c1NC(=O)c1cc(OC)c(OC)c(OC)c1	6	-15	0	-3	3	4	x	x
Cc1cc(C)n2nc(C(=O)NN=Cc3c4ccccc4cc4ccccc34)nc2n1	x	x	-19	x	x	x	x	x
CCOc1ccc(OCC)c(NC(=O)C2CCN(c3nn4c(=O)cc(C)nc4s3)CC2)c1	-6	6	23*	-22	-5	-7	x	x
COc1ccc(C=NNC(=O)CCC(=O)Nc2ccc(Br)cc2)c(OC)c1	x	x	3	x	x	x	x	x
CCOC1=C2CN(S(=O)(=O)c3ccc(Cl)cc3)[C@H](c3ccccc3)C[C@@H]2N(S(=O)(=O)c2ccc(C)cc2)[C@H](c2ccccc2)C1	x	x	x	x	x	19	x	x
COC(=O)C(N)Cc1ccc(O)c(O)c1 (stereo unspecified)	4	3	0	99*	84*	-4	53*	-1
Cc1[nH]nc2c1C(c1cc(Br)cs1)C(C#N)=C(N)O2 (stereo unspecified)	4	-6	5	12	72*	-6	62*	0
Cc1cc(C)n(-c2nnc(C)n2N=Cc2ccccc2O)n1	x	x	-10	x	x	x	x	x
C=CCN=c1scc(C)n1N=Cc1ccc(O)c(O)c1	x	x	2	x	x	x	x	x
Cc1nnc(N/N=C/c2ccccc2C(F)(F)F)n1N	1	-2	x	1	39*	-7	-34	2
CCc1ccc(NC(=O)/C(C#N)=C/c2ccncc2)cc1	-2	-3	6	u	9	10	x	x
CC1CC(=NNC(=O)c2cccs2)CC(C)(C)C1 (stereo unspecified)	x	x	-2	x	x	x	x	x
COc1ccc(N2CCN(Cc3nnnn3C3CCCCC3)CC2)cc1	6	3	0	23	5	1	x	x
CCOC(=O)C(=NNc1ccc(Cl)cc1)c1csc(Nc2ccccc2)n1	x	x	2	x	x	x	x	x
Cc1nc2ccccn2c1C(=O)NNC(=O)Nc1ccccc1	6	-16	1	28	66*	-1	67*	0
CC1(C)OC2C(CO)OC(n3cnc4c(=S)nc[nH]c43)C2O1 (stereo unspecified)	13	7	0	25	32*	-3	-30	-5
CCN1CCN(c2ccc([N+](=O)[O-])c(Sc3nc4ccccc4[nH]3)c2)CC1	4	1	10	-4	7	15	x	x
CC(C)(C)C(=O)Nc1ccc(C(=O)NN=Cc2ccccc2OC(=O)c2ccc(Cl)cc2Cl)cc1	x	x	4	x	x	x	x	x
NC(=O)c1cccc(N=Cc2cc(Cl)cc(Cl)c2O)c1	x	0	-1	x	3	-5	x	x
Cc1ccc(C(=O)NC(=S)NNC(=O)CC#N)cc1	1	-4	2	99*	33*	-5	-30	0
O=C(Nn1cnnc1)c1ccc(F)cc1	3	2	0	6	32*	-6	16	1
CN1CCc2cccc3c2C1Cc1ccc(O)c(O)c1-3 (stereo unspecified)	2	1	-1	98*	75*	-3	74*	-9
Cc1ccc(C2=[N+]([O-])C3(CCCCCC3=NO)N(O)C2(C)C)o1 (stereo unspecified)	x	x	6	x	x	x	x	x
